Measurements published in PMC3942533 (Journal of medicinal chemistry, 2013).
Counter-ions that a name gives are not always drawn. Like-named read-outs stand apart in the source and are kept apart here.

How the values were obtained:
mouse vas deferens (δ) [1] = assay: MVD isolated tissue bioassay; assay type: biochemical; conditions: read-out: MVD (δ) IC50; 50% inhibition of muscle contraction, n = 4, ±SEM
[2] = test system: guinea pig ileum/longitudinal muscle myenteric plexus (μ); assay: GPI isolated tissue bioassay; assay type: biochemical; conditions: for IC50: read-out: GPI (μ) IC50, 50% inhibition of muscle contraction, n = 4, ±SEM
mouse hot plate = assay: Hot plate antinociception test; assay type: in vivo; conditions: mice, icv 0.6 nmol, 30 and 45 min after administration
Method in brief: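 Mice received the test compound locally (icv, 0.6 nmol) or systemically (iv, 3000 nmol) and were assessed on the hot plate, with morphine as a reference. Antinociception expressed as % MPE over time and reported as mean ± SEM. Compared with vehicle-treated animals by two-way ANOVA and Bonferroni post hoc tests; significance P < 0.05.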

[3] = Enzymatic stability in human plasma; assay type: in vitro ADME; conditions: 37 °C, compared with Biphalin
Method in brief: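 Test compound incubated in human plasma at 37 °C, with stability followed as a curve over time. Three independent experiments (n = 3), reported as mean ± SEM. Groups compared by two-way ANOVA with Bonferroni post hoc comparisons.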

mouse vas deferens (δ) [4] = conditions: read-out: MVD (δ) IC50; ±SEM; ref [1b] and [13]; cited from earlier work
[5] = test system: guinea pig ileum/longitudinal muscle myenteric plexus (μ); conditions: read-out: GPI (μ) IC50; ±SEM; ref [1b] and [13]; cited from earlier work

For `C[C@@H](NC(=O)[C@@H](N)Cc1ccc(O)cc1)C(=O)NCC(=O)N[C@H](CC(=O)NNC(=O)C[C@H](Cc1ccccc1)NC(=O)CNC(=O)[C@@H](C)NC(=O)[C@@H](N)Cc1ccc(O)cc1)Cc1ccccc1` [Compound 1, 2 TFA·(Tyr-D-Ala-Gly-hβ^3Phe-NH)2], which IC50 (mouse vas deferens (δ) [1]) is on record?
The IC50 was 33 ± 9.4 nM.

What about the IC50 [2] of the same compound?
Its IC50 is 50 ± 6.5 nM.

What about the “MPE (antinociceptive effect)” value (mouse hot plate) of the same compound?
The value was 100%.

What about the “enzymatic stability, remaining parent compound versus time” value [3] of the same compound?
Its value is “increased stability”.

With `C[C@@H](NC(=O)[C@@H](N)Cc1ccc(O)cc1)C(=O)NCCC(=O)N[C@@H](Cc1ccccc1)C(=O)NNC(=O)[C@H](Cc1ccccc1)NC(=O)CCNC(=O)[C@@H](C)NC(=O)[C@@H](N)Cc1ccc(O)cc1` [Compound 2, 2 TFA·(Tyr-D-Ala-βAla-Phe-NH)2] as the compound, how does the IC50 (mouse vas deferens (δ) [1]) read?
Its IC50 is 1300 ± 221 nM.

What about the “GPI (μ) inhibition at fixed concentration” value ([2]; at 1 μM) of the same compound?
Its value is 9.2% at 1 μM.

And the “IC50 (GPI)/IC50 (MVD)” value ([2]; ratio)?
The value was over 0.75.

For `C[C@@H](NC(=O)C[C@@H](N)Cc1ccc(O)cc1)C(=O)NCC(=O)N[C@@H](Cc1ccccc1)C(=O)NNC(=O)[C@H](Cc1ccccc1)NC(=O)CNC(=O)[C@@H](C)NC(=O)C[C@@H](N)Cc1ccc(O)cc1` [Compound 4, 2 TFA·(hβ^3Tyr-D-Ala-Gly-Phe-NH)2], which IC50 (mouse vas deferens (δ) [1]) is on record?
Its IC50 is 710 ± 97 nM.

And the IC50 [2]?
The IC50 was 670 ± 139 nM.

What does the source list for Biphalin [Bph]?
IC50 (mouse vas deferens (δ) [4]): 2.7 ± 1.5 nM; IC50 [5]: 8.8 ± 0.3 nM
